Source: ChEMBL document CHEMBL5705905, “Pharmacological targeting of kinases MST1 and MST2 augments tissue repair and regeneration” (Sci Transl Med, 2016)
The source made the active and inactive calls. The rule behind the calls is not given here.

What was measured:
[1] = biological target: Activin receptor type-1 (Homo sapiens) (UniProt Q04771); experiment: Inhibition of ACVR1 (unknown origin) assessed as remaining activity at 1 uM by Kinome scan method relative to control
How it was run: (§1)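 Active-site-dependent competition-binding (KINOMEscan) panel of 468 kinases, test compound at 1 μM (from a 10 mM DMSO stock). Read-out is ctrl% = (test signal − positive control signal)/(negative control signal − positive control signal) × 100. DMSO is the negative control (100%) and a control compound is the positive control (0%). Lower ctrl% means tighter binding.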

[2] = biological target: Activin receptor type-1B (Homo sapiens) (UniProt P36896); experiment: Inhibition of ACVR1B (unknown origin) assessed as remaining activity at 1 uM by Kinome scan method relative to control; how it was run: as §1
Chain of Activin receptor type-1B (Homo sapiens) (P36896 whole entry): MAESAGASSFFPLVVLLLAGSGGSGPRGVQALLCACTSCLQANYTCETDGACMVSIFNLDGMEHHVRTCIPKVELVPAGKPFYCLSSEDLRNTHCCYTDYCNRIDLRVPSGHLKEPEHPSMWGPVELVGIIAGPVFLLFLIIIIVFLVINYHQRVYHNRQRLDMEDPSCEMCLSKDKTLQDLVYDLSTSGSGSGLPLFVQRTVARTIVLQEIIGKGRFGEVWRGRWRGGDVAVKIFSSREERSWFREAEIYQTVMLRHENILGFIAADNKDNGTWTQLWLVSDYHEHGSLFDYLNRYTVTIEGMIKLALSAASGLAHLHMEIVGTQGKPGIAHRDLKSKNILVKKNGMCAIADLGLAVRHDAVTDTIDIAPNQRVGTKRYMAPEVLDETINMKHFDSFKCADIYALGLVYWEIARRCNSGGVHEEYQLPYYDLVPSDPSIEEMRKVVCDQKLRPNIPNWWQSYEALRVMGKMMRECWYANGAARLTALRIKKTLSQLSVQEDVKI

[3] = biological target: 5'-AMP-activated protein kinase catalytic subunit alpha-2 (Homo sapiens) (UniProt P54646); experiment: Inhibition of AMPK-alpha2 (unknown origin) assessed as remaining activity at 1 uM by Kinome scan method relative to control; how it was run: as §1
Chain of 5'-AMP-activated protein kinase catalytic subunit alpha-2 (Homo sapiens) (P54646 whole entry, looked up): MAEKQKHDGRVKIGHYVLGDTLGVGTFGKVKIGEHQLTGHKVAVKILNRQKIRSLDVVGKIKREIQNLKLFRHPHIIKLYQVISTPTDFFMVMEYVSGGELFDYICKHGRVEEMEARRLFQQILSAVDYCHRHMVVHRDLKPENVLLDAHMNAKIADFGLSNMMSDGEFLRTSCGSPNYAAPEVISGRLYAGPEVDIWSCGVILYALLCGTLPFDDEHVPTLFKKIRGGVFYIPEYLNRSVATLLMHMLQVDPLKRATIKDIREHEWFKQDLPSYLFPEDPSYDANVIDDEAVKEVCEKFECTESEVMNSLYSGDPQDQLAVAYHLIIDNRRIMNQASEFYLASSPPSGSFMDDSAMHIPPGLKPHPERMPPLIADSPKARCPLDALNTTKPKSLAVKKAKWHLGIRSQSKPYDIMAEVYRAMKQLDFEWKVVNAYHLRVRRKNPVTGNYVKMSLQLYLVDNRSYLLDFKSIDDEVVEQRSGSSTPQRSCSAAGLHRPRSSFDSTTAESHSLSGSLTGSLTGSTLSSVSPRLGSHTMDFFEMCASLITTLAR

[4] = biological target: Dual specificity protein kinase CLK3 (Homo sapiens) (UniProt P49761); experiment: Inhibition of CLK3 (unknown origin) assessed as remaining activity at 1 uM by Kinome scan method relative to control
How it was run: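 Active-site-dependent competition-binding profiling (KINOMEscan) at 1 μM against a 468-kinase panel; compound supplied from a 10 mM DMSO stock. Read-out is ctrl% = (test signal − positive control signal)/(negative control signal − positive control signal) × 100. DMSO is the negative control (100%) and a control compound the positive control (0%). Lower ctrl% means tighter binding.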

[5] = biological target: Dual specificity tyrosine-phosphorylation-regulated kinase 1B (Homo sapiens) (UniProt Q9Y463); experiment: Inhibition of DYRK1B (unknown origin) assessed as remaining activity at 1 uM by Kinome scan method relative to control
[6] = biological target: Ephrin type-A receptor 6 (Homo sapiens) (UniProt Q9UF33); experiment: Inhibition of EPHA6 (unknown origin) assessed as remaining activity at 1 uM by Kinome scan method relative to control
[7] = biological target: Receptor-type tyrosine-protein kinase FLT3 (Homo sapiens) (UniProt P36888); experiment: Inhibition of FLT3 (unknown origin) assessed as remaining activity at 1 uM by Kinome scan method relative to control
[8] = test system: Receptor-type tyrosine-protein kinase FLT3 (Homo sapiens), P36888 [D835H]; experiment: Inhibition of FLT3 D835H mutant (unknown origin) assessed as remaining activity at 1 uM by Kinome scan method relative to control
[9] = biological target: Homeodomain-interacting protein kinase 1 (Homo sapiens) (UniProt Q86Z02); experiment: Inhibition of HIPK1 (unknown origin) assessed as remaining activity at 1 uM by Kinome scan method relative to control
[10] = biological target: Mitogen-activated protein kinase kinase kinase 13 (Homo sapiens) (UniProt O43283); experiment: Inhibition of LZK (unknown origin) assessed as remaining activity at 1 uM by Kinome scan method relative to control
[11] = biological target: Mitogen-activated protein kinase kinase kinase 15 (Homo sapiens) (UniProt Q6ZN16); experiment: Inhibition of MAP3K15 (unknown origin) assessed as remaining activity at 1 uM by Kinome scan method relative to control
Chain of Mitogen-activated protein kinase kinase kinase 15 (Homo sapiens) (Q6ZN16 whole entry): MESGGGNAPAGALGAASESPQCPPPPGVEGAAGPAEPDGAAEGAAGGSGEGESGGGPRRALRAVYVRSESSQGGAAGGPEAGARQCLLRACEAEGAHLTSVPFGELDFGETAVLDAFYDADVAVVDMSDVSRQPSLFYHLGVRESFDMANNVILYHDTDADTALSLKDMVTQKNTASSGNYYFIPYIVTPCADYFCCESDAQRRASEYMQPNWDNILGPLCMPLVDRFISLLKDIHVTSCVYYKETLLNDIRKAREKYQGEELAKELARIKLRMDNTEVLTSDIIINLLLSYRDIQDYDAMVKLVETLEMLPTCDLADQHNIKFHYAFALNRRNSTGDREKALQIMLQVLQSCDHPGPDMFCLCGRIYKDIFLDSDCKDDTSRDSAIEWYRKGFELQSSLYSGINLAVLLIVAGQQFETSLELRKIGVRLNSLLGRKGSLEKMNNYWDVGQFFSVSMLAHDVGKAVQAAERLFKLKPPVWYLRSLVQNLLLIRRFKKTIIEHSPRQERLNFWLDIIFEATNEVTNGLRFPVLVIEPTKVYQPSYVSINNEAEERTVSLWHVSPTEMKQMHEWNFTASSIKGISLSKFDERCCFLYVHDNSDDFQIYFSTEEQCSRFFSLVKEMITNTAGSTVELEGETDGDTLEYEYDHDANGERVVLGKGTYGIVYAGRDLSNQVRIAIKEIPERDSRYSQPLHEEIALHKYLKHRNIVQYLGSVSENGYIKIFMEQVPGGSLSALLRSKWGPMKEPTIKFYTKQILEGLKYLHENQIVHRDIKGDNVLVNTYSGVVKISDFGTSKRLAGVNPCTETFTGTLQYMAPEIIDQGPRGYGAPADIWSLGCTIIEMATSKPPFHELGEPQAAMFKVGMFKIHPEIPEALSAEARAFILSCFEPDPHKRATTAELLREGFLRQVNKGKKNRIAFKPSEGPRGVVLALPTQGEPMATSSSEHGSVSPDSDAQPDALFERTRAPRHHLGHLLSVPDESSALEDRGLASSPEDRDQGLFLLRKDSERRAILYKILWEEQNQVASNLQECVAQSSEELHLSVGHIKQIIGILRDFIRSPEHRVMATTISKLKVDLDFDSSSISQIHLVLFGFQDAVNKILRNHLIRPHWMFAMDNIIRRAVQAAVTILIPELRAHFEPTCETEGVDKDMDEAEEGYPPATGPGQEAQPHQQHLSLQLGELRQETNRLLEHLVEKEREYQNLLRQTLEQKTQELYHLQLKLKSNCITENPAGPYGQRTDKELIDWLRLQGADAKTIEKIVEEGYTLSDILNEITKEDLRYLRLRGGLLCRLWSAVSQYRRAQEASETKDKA

[12] = test system: Hepatocyte growth factor receptor (Homo sapiens), P08581 [Y1235D]; experiment: Inhibition of MET Y1235D mutant (unknown origin) assessed as remaining activity at 1 uM by Kinome scan method relative to control
[13] = biological target: Misshapen-like kinase 1 (Homo sapiens) (UniProt Q8N4C8); experiment: Inhibition of MINK (unknown origin) assessed as remaining activity at 1 uM by Kinome scan method relative to control
[14] = biological target: Dual specificity mitogen-activated protein kinase kinase 7 (Homo sapiens) (UniProt O14733); experiment: Inhibition of MKK7 (unknown origin) assessed as remaining activity at 1 uM by Kinome scan method relative to control
[15] = biological target: Serine/threonine-protein kinase 26 (Homo sapiens, UniProt Q9P289); experiment: Inhibition of MST4 (unknown origin) assessed as remaining activity at 1 uM by Kinome scan method relative to control
Chain of Serine/threonine-protein kinase 26 (Q9P289 2-416 limits assumed): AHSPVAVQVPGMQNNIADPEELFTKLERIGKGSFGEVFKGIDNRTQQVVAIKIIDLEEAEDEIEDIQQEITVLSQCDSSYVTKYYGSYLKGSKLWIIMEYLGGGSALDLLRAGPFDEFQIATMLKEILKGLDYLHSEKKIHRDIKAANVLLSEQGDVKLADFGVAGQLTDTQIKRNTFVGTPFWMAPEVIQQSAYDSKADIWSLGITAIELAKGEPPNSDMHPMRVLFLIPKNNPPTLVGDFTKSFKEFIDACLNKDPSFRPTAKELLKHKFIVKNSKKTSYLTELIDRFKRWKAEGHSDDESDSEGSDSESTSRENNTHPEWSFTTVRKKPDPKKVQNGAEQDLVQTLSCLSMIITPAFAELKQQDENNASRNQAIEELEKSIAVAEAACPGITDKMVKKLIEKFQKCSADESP

[16] = biological target: Mitogen-activated protein kinase 12 (Homo sapiens) (UniProt P53778); experiment: Inhibition of P38gamma (unknown origin) assessed as remaining activity at 1 uM by Kinome scan method relative to control
Chain of Mitogen-activated protein kinase 12 (Homo sapiens) (P53778 whole entry, canonical isoform): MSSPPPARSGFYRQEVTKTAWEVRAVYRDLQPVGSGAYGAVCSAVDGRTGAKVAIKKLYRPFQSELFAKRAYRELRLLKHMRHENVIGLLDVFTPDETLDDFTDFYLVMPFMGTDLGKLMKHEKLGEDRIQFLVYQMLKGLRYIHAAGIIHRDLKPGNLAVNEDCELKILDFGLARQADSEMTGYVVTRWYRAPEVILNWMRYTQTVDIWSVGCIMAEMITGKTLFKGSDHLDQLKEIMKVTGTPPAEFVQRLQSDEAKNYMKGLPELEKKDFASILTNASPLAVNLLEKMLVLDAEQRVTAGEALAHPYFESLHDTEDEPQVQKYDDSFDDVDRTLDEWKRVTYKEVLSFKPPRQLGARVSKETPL

[17] = test system: Phosphatidylinositol 4,5-bisphosphate 3-kinase catalytic subunit alpha isoform (Homo sapiens), P42336 [H1047Y]; experiment: Inhibition of PIK3CA H1047Y mutant (unknown origin) assessed as remaining activity at 1 uM by Kinome scan method relative to control
[18] = biological target: Proto-oncogene tyrosine-protein kinase receptor Ret (Homo sapiens) (UniProt P07949); experiment: Inhibition of RET (unknown origin) assessed as remaining activity at 1 uM by Kinome scan method relative to control
[19] = biological target: Serine/threonine-protein kinase TAO1 (Homo sapiens) (UniProt Q7L7X3); experiment: Inhibition of TAOK1 (unknown origin) assessed as remaining activity at 1 uM by Kinome scan method relative to control
[20] = biological target: Serine/threonine-protein kinase TAO3 (Homo sapiens) (UniProt Q9H2K8); experiment: Inhibition of TAOK3 (unknown origin) assessed as remaining activity at 1 uM by Kinome scan method relative to control
[21] = biological target: Dual specificity testis-specific protein kinase 1 (Homo sapiens) (UniProt Q15569); experiment: Inhibition of TESK1 (unknown origin) assessed as remaining activity at 1 uM by Kinome scan method relative to control
Chain of Dual specificity testis-specific protein kinase 1 (Homo sapiens) (Q15569 whole entry, looked up): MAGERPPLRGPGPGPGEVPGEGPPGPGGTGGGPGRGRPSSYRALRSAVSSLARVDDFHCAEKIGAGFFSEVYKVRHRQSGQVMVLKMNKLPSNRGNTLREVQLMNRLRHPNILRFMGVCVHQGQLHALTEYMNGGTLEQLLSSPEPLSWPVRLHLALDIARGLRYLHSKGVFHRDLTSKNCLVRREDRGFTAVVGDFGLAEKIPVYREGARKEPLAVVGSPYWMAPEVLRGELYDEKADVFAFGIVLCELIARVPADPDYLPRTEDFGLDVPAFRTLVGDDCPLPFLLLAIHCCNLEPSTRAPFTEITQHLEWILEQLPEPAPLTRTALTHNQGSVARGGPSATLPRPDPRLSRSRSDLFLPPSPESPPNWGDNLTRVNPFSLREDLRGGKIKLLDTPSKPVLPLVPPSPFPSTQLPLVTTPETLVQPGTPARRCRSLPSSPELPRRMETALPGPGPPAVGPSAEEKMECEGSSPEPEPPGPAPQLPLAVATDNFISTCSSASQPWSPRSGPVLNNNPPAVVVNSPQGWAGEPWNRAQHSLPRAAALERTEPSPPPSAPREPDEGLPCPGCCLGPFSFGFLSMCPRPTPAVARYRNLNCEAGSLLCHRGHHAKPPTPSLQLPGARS

[22] = biological target: Serine/threonine-protein kinase DCLK1 (Homo sapiens, UniProt O15075); experiment: Binding affinity to DCAMKL1 (unknown origin) assessed as dissociation constant
[23] = biological target: Phosphatidylinositol 4,5-bisphosphate 3-kinase catalytic subunit gamma isoform (Homo sapiens, UniProt P48736); experiment: Binding affinity to PIK3CG (unknown origin) assessed as dissociation constant
Chain of Phosphatidylinositol 4,5-bisphosphate 3-kinase catalytic subunit gamma isoform (P48736 whole entry, canonical isoform): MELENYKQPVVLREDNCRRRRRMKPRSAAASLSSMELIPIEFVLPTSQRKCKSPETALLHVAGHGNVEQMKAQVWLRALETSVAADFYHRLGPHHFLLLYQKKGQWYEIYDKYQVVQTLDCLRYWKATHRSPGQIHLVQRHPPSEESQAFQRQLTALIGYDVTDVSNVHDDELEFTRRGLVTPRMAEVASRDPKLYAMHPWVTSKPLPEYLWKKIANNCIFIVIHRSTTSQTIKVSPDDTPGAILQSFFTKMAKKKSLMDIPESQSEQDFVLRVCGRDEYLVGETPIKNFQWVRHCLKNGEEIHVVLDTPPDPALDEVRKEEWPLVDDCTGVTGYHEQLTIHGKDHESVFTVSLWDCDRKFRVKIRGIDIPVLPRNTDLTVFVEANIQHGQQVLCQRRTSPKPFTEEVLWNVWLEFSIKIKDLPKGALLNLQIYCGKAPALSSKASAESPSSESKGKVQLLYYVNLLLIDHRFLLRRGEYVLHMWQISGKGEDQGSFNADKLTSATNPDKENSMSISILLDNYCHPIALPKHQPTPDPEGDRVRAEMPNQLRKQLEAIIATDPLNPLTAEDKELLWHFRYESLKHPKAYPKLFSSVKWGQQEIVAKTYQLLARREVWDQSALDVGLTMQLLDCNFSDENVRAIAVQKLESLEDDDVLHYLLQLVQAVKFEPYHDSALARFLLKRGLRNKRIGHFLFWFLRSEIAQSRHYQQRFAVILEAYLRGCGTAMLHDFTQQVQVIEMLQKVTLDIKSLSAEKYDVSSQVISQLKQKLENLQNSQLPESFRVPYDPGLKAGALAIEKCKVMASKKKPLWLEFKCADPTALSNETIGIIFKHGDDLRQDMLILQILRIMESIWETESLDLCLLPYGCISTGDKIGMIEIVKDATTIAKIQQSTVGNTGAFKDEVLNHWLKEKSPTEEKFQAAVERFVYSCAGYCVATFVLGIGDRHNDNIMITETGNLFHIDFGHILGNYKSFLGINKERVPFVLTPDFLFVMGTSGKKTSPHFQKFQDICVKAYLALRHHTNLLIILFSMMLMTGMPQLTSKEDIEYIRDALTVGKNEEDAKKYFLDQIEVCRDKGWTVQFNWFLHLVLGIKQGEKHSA

[24] = biological target: Phosphatidylinositol 4-phosphate 5-kinase type-1 gamma (Homo sapiens, UniProt O60331); experiment: Binding affinity to PIP5K1C (unknown origin) assessed as dissociation constant
Homo sapiens = organism: Homo sapiens; experiment: Inhibition of recombinant His-tagged full-length MST1 D109A mutant (unknown origin) expressing in Escherichia coli assessed as GST-tagged MOB1 phosphorylation level at 0.01 to 1 uM incubated for 15 min by immunoblot analysis; conditions: dose 0.01-1 µM
Mus musculus [25] = experiment: Anti-colitis activity against DSS-induced mouse assessed as suppression in disease activity index at 1 mg/kg, ip administrated daily for over 1 to 21 days; type: functional, organism-based; conditions: time 1-21 day
How it was run: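 Colitis was induced in wild-type mice with DSS on days 1–7, with vehicle or 1 mg/kg daily (n = 12 per group). Disease activity index (diarrhea, rectal bleeding) was scored daily over days 1–21. Student's t test at each time point.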

Mus musculus [26] = experiment: Anti-colitis activity against DSS-induced mouse assessed as high Ki67-positive proliferating cells at 1 mg/kg, ip administrated daily for 8 days by IHC staining; type: functional, organism-based; conditions: Colon, time 8.0 day
How it was run: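 Wild-type mice received oral DSS for 7 days with vehicle or 1 mg/kg daily. Colon sections were stained by IHC for YAP, BrdU and Ki67, and positive cells were quantified per animal. Means ± SD, n = 10, Student's t test.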

## CN1C(=O)c2sccc2N(C)c2nc(Nc3ccc(S(N)(=O)=O)cc3)ncc21
[1]
  Activity: 91%
[2]
  Activity: 76%
[3]
  Activity: 100%
[4]
  Activity: 85%
[5]
  Activity: 85%
[6]
  Activity: 99%
[7]
  Activity: 100%
[8]
  Activity: 67%
[9]
  Activity: 91%
[10]
  Activity: 86%
[11]
  Activity: 67%
[12]
  Activity: 83%
[13]
  Activity: 58%
[14]
  Activity: 96%
[15]
  Activity: 0.6%
[16]
  Activity: 48%
[17]
  Activity: 57%
[18]
  Activity: 100%
[19]
  Activity: 2.6%
[20]
  Activity: 4.5%
[21]
  Activity: 80%
[22]
  Kd: 25 nM
[23]
  Kd: 4.8 nM
[24]
  Kd: 77 nM
Homo sapiens
  inhibition: Active
Mus musculus [25]
  Activity: Active
Mus musculus [26]
  Activity: Active
